Screening data: PubChem, several laboratories
Compounds with a hit are over-represented: about 4% of the library has one in this group of screens.
Mdm2-MdmX inh – inhibitors of human Mdm2/MdmX interaction; inhibition, % at 8 µM; SaOS-2 split-luciferase Mdm2/MdmX complementation, luminescence; O15151+Q00987; AID 485346; actives 3% (n = 330,000);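 active = inhibition of at least 50% at 8 µM in the primary screen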
XBP1 UPR activ – activators of adaptive arm of unfolded protein response (XBP1); activation, % at 20 µM; actives 0.33% (n = 330,000); AID 463104; CHO-XBP1 luciferase reporter, IRE1-XBP1 UPR activation, luminescence; percent of tunicamycin response, DMSO as zero;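 active = versus positive control, 20 µM dose yields 30% or more activation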;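 note: 100% = tunicamycin at 10 µg/mL and 0% = DMSO only wells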
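assay system = CHO-XBP1 luciferase reporter cells | amount = 1000 cells/well | buffer or medium = F12 plus 10% FBS | compound dosing = single point, 20 µM final compound, 1% DMSO | incubation = 16-18 h cell attachment at 37 °C, then 6 h compound exposure | detection = Steady-Glo luminescence read | controls = tunicamycin 10 µg/mL and vehicle-only wells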
CHOP UPR activ – activators of apoptotic arm of unfolded protein response (CHOP); CHO-CHOP luciferase reporter, UPR activation, luminescence; percent of tunicamycin response over DMSO baseline; AID 449763; actives 0.34% (n = 330,000); activation, % at 10 µM;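 active = at 10 µM dose, activation of 40% or more, normalized to positive control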;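 note: 100% = tunicamycin at 10 µg/mL and 0% = DMSO alone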
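Assay system: CHO cells with stable CHOP pathway luciferase reporter; Buffer or medium: F12 plus 10% serum; Times: 16-18 h cell attachment, then 6 h compound exposure, 37 °C; Signal: luciferase luminescence; Read-out basis: percent activation relative to tunicamycin control; Control set: tunicamycin high control, DMSO low control.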
Exocytosis inh – blocks lytic granule exocytosis | actives 0.66% (n = 360,000) | inhibition, % at 10 µM | TALL-104 LAMP-1 surface exposure, flow cytometry; cells stimulated with thapsigargin and PMA | AID 651702;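 active = inhibition above about 55%, limit read from the data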
ABHD5 PLIN5 PPI – blocks binding of human ABHD5 to perilipin-5; Split G. princeps luciferase complementation, luminescence, 4 h; inhibition, % at 4 µM; actives 0.78% (n = 360,000); AID 602281;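 active = inhibition above the mean inhibition across every tested compound plus 3 SD, cut at about 22% in these data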;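 note: 0% = DMSO only wells and the 100% control is not disclosed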
Mdm2 MdmX conf – human Mdm2/MdmX binding inhibition, confirmed. shares compounds with Mdm2-MdmX inh. luminescent assay. inhibition, % at 8 µM. actives 55% (n = 10,000). AID 489028; in the data active = inhibition above about 40%
FLuc counter – inhibits full-length luciferase, flagging false Mdm2/MdmX hits. SaOS-2 full-length luciferase counterscreen, luminescence. shares compounds with Mdm2-MdmX inh. actives 77% (n = 6,200). AID 504607. inhibition, % at 8 µM;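 active = mean inhibition at 8 µM reaching about 37%, which flags the compound as non-specific, limit read from the data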;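 note: p53-null SaOS-2 cells with luciferase driven by a doxycycline-inducible promoter; compound on cells about two nights before reading with doxycycline added after day one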
* = called active by the depositor; / = no result given.

SMILES | Mdm2-MdmX inh | XBP1 UPR activ | CHOP UPR activ | Exocytosis inh | ABHD5 PLIN5 PPI | Mdm2 MdmX conf | FLuc counter
O=C(O)Cc1cn(-c2ccccc2)nc1-c1ccc(Cl)cc1 | 0.6 | -4.5 | 0.4 | 1.5 | -0.4 | / | /
CC(C)(C)NC(=O)CSc1nc2ccc(NC(=O)CSc3nnnn3Cc3ccccc3)cc2s1 | 30.3 | 3.4 | 4.6 | 3.3 | 2.3 | / | /
CCCCCc1cc(=O)oc2c(C(CCN3CCCC3)c3cc(OC)c(OC)c(OC)c3)c(OC)cc(OC)c12 (stereo not given) | 100.3* | 2.2 | 8.9 | -4.7 | 18.2 | 62.2* | 39.2*
O=C(Cc1ccc(Cl)cc1)Nc1ccc(-c2nnc(-c3ccco3)o2)cc1 | 53.9* | 3.4 | 3.6 | 9.1 | -4.3 | 10.4 | /
CC(C)N1CCN(Cc2ccoc2)CC1CCO (stereo not given) | 7.1 | -1.0 | 0.4 | -0.7 | 1.9 | / | /
CCN1C(N(C)CCc2c[nH]c3ccccc23)=N[C@@H](c2cccc(C(F)(F)F)c2)C(C(=O)OC)=C1C | 87.9* | 5.3 | 3.2 | -9.6 | 1.3 | 40.7* | 43.6*
CSCC[C@H](NC(=O)OC(C)(C)C)C(=O)N/N=C/c1cccc2nccnc12 | -11.0 | -0.8 | 1.0 | -3.9 | 0.0 | / | /
O=C(CNC(=O)c1ccccc1O)N/N=C/c1cc(Br)ccc1OC(=O)/C=C/c1ccco1 | 51.5* | -5.1 | 0.6 | / | / | 70.2* | 41.1*
CCOC(=O)c1c(NC(=O)CCS(=O)(=O)c2ccccc2)sc2c1CC(C)(C)NC2(C)C | 14.2 | -3.8 | -0.4 | -1.8 | 3.4 | / | /
Clc1ccccc1COc1ccc(/C=N/n2cnnc2)cc1 | -5.5 | -1.5 | 4.1 | 0.3 | -1.7 | / | /
COc1ccc(S(=O)(=O)N2CCCCC2)cc1NS(=O)(=O)c1ccccc1F | 4.3 | 10.0 | -0.1 | -2.0 | 3.0 | / | /
O=C(NC1CCCc2ccccc21)C1CCN(S(=O)(=O)c2ccccc2F)CC1 (stereo not given) | 34.0 | -3.2 | 1.6 | -2.0 | -6.8 | / | /
Cc1ccc(S(=O)(=O)N2CCN(C(=O)C3Cc4ccccc4CN3C(=O)c3ccco3)CC2)cc1 (stereo not given) | -7.1 | -4.5 | 1.9 | 1.1 | -2.2 | / | /
COc1cccc(-c2sc3ccccc3c2-c2ccc(OCCN3CCCC3)cc2)c1 | 100.0* | 24.6 | 3.5 | 1.2 | 17.2 | 21.5 | /
COc1ccc(-c2csc(NC(=O)CSc3nc4ccccc4c(=O)[nH]3)n2)cc1 | 50.6* | 9.0 | 1.2 | 7.7 | -2.9 | -8.6 | /
COc1ccc(/C=C(\C#N)C(=O)OCC(=O)NC(=O)NCCC(C)C)cc1 | 7.3 | -1.4 | 1.4 | 2.5 | 5.9 | / | /
Nc1ccc2nn(-c3cccc4ccccc34)nc2c1 | 52.8* | 5.5 | 17.3 | -1.7 | -16.2 | -0.6 | /
CCCOc1ccc(C(=O)NNC(=S)NC(=O)c2cccs2)cc1 | 60.1* | 1.6 | -1.4 | 0.2 | -6.3 | 37.1 | /
Cc1ccc(Nc2nc3c(c(=O)[nH]2)CCCC3)cc1 | -36.2 | -1.2 | 1.5 | 2.0 | -0.6 | / | /
Cc1ccc(C(=O)Nc2nc3ccccc3[nH]2)cc1 | 64.0* | -14.6 | -7.5 | -11.9 | -7.4 | 48.8* | 57.5*
O=C(Cc1ccccc1)NNc1c2ccccc2nc2ccccc12 | 8.5 | 1.0 | 2.3 | -0.3 | -1.9 | / | /
O=C(Nc1cccnc1)c1cccs1 | 77.3* | -3.6 | -0.1 | -2.3 | -4.7 | 70.2* | 39.5*
COC(=O)CSc1nc(NC#N)nc(NC(C)C)n1 | -13.7 | -4.4 | -0.2 | 9.1 | -4.2 | / | /
COc1ccc(NC(=O)c2cccc3c2C(=O)N(C2CCCCC2)C3)cc1 | 14.6 | 5.3 | 9.3 | 10.3 | 1.2 | / | /
O=C1Nc2cccnc2N(C(=O)CCl)c2ccccc21 | 67.9* | -5.3 | 3.3 | 15.1 | 4.3 | 50.0* | 31.2
CCOC(=O)c1c(NC(=O)C2COc3ccccc3O2)sc(C(C)=O)c1C (stereo not given) | 16.4 | -5.0 | 3.6 | -2.0 | 5.2 | / | /
CN1CCN(C(c2cccc(Cl)c2)c2ccccc2Cl)CC1 (stereo not given) | 54.6* | -1.7 | 1.4 | 15.5 | 10.0 | 44.4* | 64.8*
